ChEMBL document CHEMBL4371095, “Triazole-Based Inhibitors of the Wnt/β-Catenin Signaling Pathway Improve Glucose and Lipid Metabolisms in Diet-Induced Obese Mice” (J Med Chem, 2019)
Active and inactive are the calls of the source. The rule behind the calls is not given here.

Experiments:
[1] = Toxicity in high fat diet fed C57BL/6J mouse assessed as serum AST level at 40 mg/kg, ip administered every 2 days for 11 weeks (reference value: 131 +/- 15.6 U/L); assay type: organism-based; details: in vivo
HEK293 [2] = test: Inhibition of Wnt/beta-catenin/Axin signaling (unknown origin) expressed in HEK293 cells assessed as increase in Axin binding to beta-catenin after 12 hrs by immunoprecipitation method; assay type: cell-based; details: Homo sapiens
HEK293 [3] = test: Growth inhibition of unstimulated HEK293 cells up to 100 uM after 72 hrs by CellTiter-Fluor assay; assay type: cell-based; details: human, hek293, 72 h
How it was run: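 Unstimulated HEK293 cells were plated at 3.5×10^5/well and grown for 24 h, then incubated with compound for 72 h. Viability was read with CellTiter-Fluor.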

Mus musculus [4] = test: Decrease in liver weight adjusted by body weight gain in high fat diet fed C57BL/6J mouse at 40 mg/kg, ip administered every 2 days for 11 weeks; assay type: functional, organism-based
How it was run: (§1)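 Male mice, 8 weeks old, 24–27 g, given a 45% kcal fat diet for 6 weeks, then dosed i.p. every 2 days in corn oil vehicle with the diet continued. Sacrifice was about 24 h after the last dose. Liver was examined by H&E. Liver and serum triglyceride were measured by kit. Serum chemistry was included, and liver/body weight ratio was calculated.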

[5] = Toxicity in high fat diet fed C57BL/6J mouse assessed as serum cholesterol level at 40 mg/kg, ip administered every 2 days for 11 weeks (reference value: 316 +/- 25 mg/dl); assay type: organism-based; details: in vivo
Mus musculus [6] = test: Effect on hepatic ACC1 mRNA level in normal chow diet fed C57BL/6J mouse at 40 mg/kg, ip administered every 2 days for 11 weeks by qPCR analysis; assay type: ADME, organism-based; details: in vivo
How it was run: (§2)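 Male mice, 8 weeks old, kept on normal chow throughout and dosed i.p. every 2 days in corn oil vehicle for 11 weeks. Body weight gain, liver/body weight ratio, and liver mRNA of the indicated genes were measured at sacrifice; mean ± SEM, n = 5 per group where stated.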

[7] = Toxicity in high fat diet fed C57BL/6J mouse assessed as serum total bilirubin level at 40 mg/kg, ip administered every 2 days for 11 weeks (reference value: 0.2 mg/dl); assay type: organism-based; details: in vivo
[8] = Toxicity in normal chow diet fed C57BL/6J mouse assessed as serum triglyceride level at 40 mg/kg, ip administered every 2 days for 11 weeks (reference value: 69 +/- 2.5 mg/dl); assay type: organism-based; details: in vivo
Mus musculus [9] = test: Effect on hepatic […] mRNA level in normal chow diet fed C57BL/6J mouse at 40 mg/kg, ip administered every 2 days for 11 weeks by qPCR analysis; assay type: ADME, organism-based; details: in vivo; how it was run: as §2
HEK293 [10] = test: Inhibition of Wnt (unknown origin)/FLAG-tagged human beta-catenin S33Y mutant signaling expressed in HEK293 cells harboring TCF/LEF-responsive luciferase at 100 nM measured after 24 hrs by luciferase reporter gene assay; assay type: cell-based
How it was run: (§3)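 HEK293 cells were transfected for 16 h with TOPFlash or FOPFlash, Renilla, and pcDNA3 wild-type or S33Y β-catenin. Compound was then added for a further 24 h. Firefly/Renilla dual-luciferase ratio was the read-out.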

[11] = Toxicity in high fat diet fed C57BL/6J mouse assessed as serum uric acid level at 40 mg/kg, ip administered every 2 days for 11 weeks (reference value: 6.3 +/- 0.5 mg/dl); assay type: organism-based; details: in vivo
[12] = Toxicity in normal chow diet fed C57BL/6J mouse assessed as serum LDH level at 40 mg/kg, ip administered every 2 days for 11 weeks (reference value: 324 +/- 63.5 U/L); assay type: organism-based; details: in vivo
Mus musculus [13] = species on record: Mus musculus; test: Inhibition of Wnt/beta-catenin/Axin signaling in mouse hepatocytes assessed as decrease in PEPCK mRNA level at 5 uM by qPCR analysis; assay type: cell-based
How it was run: (§4)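 Normal mouse hepatocytes were treated with 5 μM compound, and lipogenic and gluconeogenic gene mRNA was measured by qPCR; mean ± S.D. of triplicates.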

HEK293 [14] = test: Inhibition of Wnt (unknown origin)/FLAG-tagged human beta-catenin signaling expressed in HEK293 cells harboring TCF/LEF-responsive luciferase at 100 nM measured after 24 hrs by luciferase reporter gene assay; assay type: cell-based; how it was run: as §3
Mus musculus [15] = test: Decrease in serum cholesterol level in high fat diet fed C57BL/6J mouse at 40 mg/kg, ip administered every 2 days for 11 weeks; assay type: functional, organism-based; how it was run: as §1
[16] = Toxicity in normal chow diet fed C57BL/6J mouse assessed as serum AST level at 40 mg/kg, ip administered every 2 days for 11 weeks (reference value: 119 +/- 28.3 U/L); assay type: organism-based; details: in vivo
SW480 = test: Inhibition of Wnt/beta-catenin signaling in human SW480 cells harboring APC mutant at 50 nM after 24 hrs by luciferase reporter gene assay; assay type: cell-based
Mus musculus [17] = test: Decrease in hepatic Glp1 mRNA level in high fat diet fed C57BL/6J mouse at 40 mg/kg, ip administered every 2 days for 11 weeks by qPCR analysis; assay type: functional, organism-based
How it was run: (§5)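 Male mice, 8 weeks old, fed a 45% kcal fat diet for 6 weeks, then dosed i.p. every 2 days in corn oil vehicle for 11 weeks. Liver mRNA of the indicated genes was quantified at sacrifice; mean ± SEM, n = 5 per group.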

HEK293 [18] = test: Inhibition of Wnt/beta-catenin signaling (unknown origin) expressed in CK1alpha knock down HEK293 cells harboring TCF/LEF-responsive luciferase assessed as luminescence at 20 nM measured after 24 hrs by luciferase reporter gene assay relative to control; assay type: cell-based; set-up: scale not given: the % may be the effect or the level left; details: Homo sapiens
How it was run: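 HEK293 cells were transfected with siRNA against GSK3β, Axin or CK1α using RNAiMAX for 36 h. Cells were then treated with or without compound at 20 nM for 24 h, and TCF/LEF luciferase reporter activity was read.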

HEK293 [19] = test: Inhibition of Wnt/beta-catenin signaling (unknown origin) expressed in HEK293 cells assessed as increase in GSK3beta binding to beta-catenin after 12 hrs by immunoprecipitation method; assay type: cell-based; details: Homo sapiens
Mus musculus [20] = test: Decrease in hepatic FASN mRNA level in high fat diet fed C57BL/6J mouse at 40 mg/kg, ip administered every 2 days for 11 weeks by qPCR analysis; assay type: functional, organism-based; how it was run: as §5
Mus musculus [21] = test: Effect on liver weight adjusted by body weight gain in normal chow diet fed C57BL/6J mouse at 40 mg/kg, ip administered every 2 days for 11 weeks; assay type: ADME, organism-based; details: in vivo; how it was run: as §2
[22] = Toxicity in normal chow diet fed C57BL/6J mouse assessed as serum ALT level at 40 mg/kg, ip administered every 2 days for 11 weeks (reference value: 20 +/- 5.1 U/L); assay type: organism-based; details: in vivo
Mus musculus [23] = test: Effect on hepatic PEPCK mRNA level in normal chow diet fed C57BL/6J mouse at 40 mg/kg, ip administered every 2 days for 11 weeks by qPCR analysis; assay type: ADME, organism-based; details: in vivo; how it was run: as §2
[24] = Oral bioavailability in mouse at 10 mg/kg administered as single dose by LC-MS analysis; assay type: ADME, organism-based; details: in vivo
Mus musculus [25] = species on record: Mus musculus; test: Inhibition of Wnt/beta-catenin/Axin signaling in mouse hepatocytes assessed as decrease in FASN mRNA level at 5 uM by qPCR analysis; assay type: cell-based; how it was run: as §4
Mus musculus [26] = test: Decrease in hepatic ACC1 mRNA level in high fat diet fed C57BL/6J mouse at 40 mg/kg, ip administered every 2 days for 11 weeks by qPCR analysis; assay type: functional, organism-based; how it was run: as §5
[27] = Toxicity in normal chow diet fed C57BL/6J mouse assessed as serum uric acid level at 40 mg/kg, ip administered every 2 days for 11 weeks (reference value: 4 +/- 0.2 mg/dl); assay type: organism-based; details: in vivo

Cc1ccccc1-n1nnc(C(=O)Nc2ccc3ccccc3n2)c1C
Activity [1]: 94.8 U/L
inhibition (HEK293 [2]): Active
growth inhibition (GI) (HEK293 [3]): Non-Toxic
Activity (Mus musculus [4]): Active
Activity [5]: 223 mg/dL
Activity (Mus musculus [6]): Non-Toxic
Activity [7]: 0.2 mg/dL
Activity [8]: 55 mg/dL
Activity (Mus musculus [9]): Non-Toxic
inhibition (HEK293 [10]): Active
Activity [11]: 4.8 mg/dL
Activity [12]: 190 U/L
inhibition (Mus musculus [13]): Active
inhibition (HEK293 [14]): Active
Activity (Mus musculus [15]): Active
Activity [16]: 74.5 U/L
inhibition (SW480): Active
Activity (Mus musculus [17]): Active
Activity (HEK293 [18]): 52%
inhibition (HEK293 [19]): Active
Activity (Mus musculus [20]): Active
Activity (Mus musculus [21]): Non-Toxic
Activity [22]: 12.8 U/L
Activity (Mus musculus [23]): Non-Toxic
bioavailability [24]: 21%
inhibition (Mus musculus [25]): Active
Activity (Mus musculus [26]): Active
Activity [27]: 3.8 mg/dL
